Experimental data: ChEMBL document CHEMBL1156864, “Boron-containing phenoxyacetanilide derivatives as hypoxia-inducible factor (HIF)-1alpha inhibitors” (Bioorg Med Chem Lett, 2010)

Columns and labels:
HeLa = assay: Growth inhibition of human HeLa cells after 48 hrs by MTT assay; assay type: functional
Method in brief: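 HeLa cells exposed 48 h under normoxia to 100 nM–100 μM compound; viable cells measured by MTT. GI50 read from semi-logarithmic dose–response plots; mean ± SD of triplicate samples.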

[1] = target: Hypoxia-inducible factor 1-alpha (Homo sapiens, UniProt Q16665); assay: Inhibition of hypoxia-induced HIF1alpha activation in human HeLa cells after 12 hrs by HRE-luciferase reporter gene assay; assay type: cell-based
Chain of Hypoxia-inducible factor 1-alpha (Q16665 whole entry): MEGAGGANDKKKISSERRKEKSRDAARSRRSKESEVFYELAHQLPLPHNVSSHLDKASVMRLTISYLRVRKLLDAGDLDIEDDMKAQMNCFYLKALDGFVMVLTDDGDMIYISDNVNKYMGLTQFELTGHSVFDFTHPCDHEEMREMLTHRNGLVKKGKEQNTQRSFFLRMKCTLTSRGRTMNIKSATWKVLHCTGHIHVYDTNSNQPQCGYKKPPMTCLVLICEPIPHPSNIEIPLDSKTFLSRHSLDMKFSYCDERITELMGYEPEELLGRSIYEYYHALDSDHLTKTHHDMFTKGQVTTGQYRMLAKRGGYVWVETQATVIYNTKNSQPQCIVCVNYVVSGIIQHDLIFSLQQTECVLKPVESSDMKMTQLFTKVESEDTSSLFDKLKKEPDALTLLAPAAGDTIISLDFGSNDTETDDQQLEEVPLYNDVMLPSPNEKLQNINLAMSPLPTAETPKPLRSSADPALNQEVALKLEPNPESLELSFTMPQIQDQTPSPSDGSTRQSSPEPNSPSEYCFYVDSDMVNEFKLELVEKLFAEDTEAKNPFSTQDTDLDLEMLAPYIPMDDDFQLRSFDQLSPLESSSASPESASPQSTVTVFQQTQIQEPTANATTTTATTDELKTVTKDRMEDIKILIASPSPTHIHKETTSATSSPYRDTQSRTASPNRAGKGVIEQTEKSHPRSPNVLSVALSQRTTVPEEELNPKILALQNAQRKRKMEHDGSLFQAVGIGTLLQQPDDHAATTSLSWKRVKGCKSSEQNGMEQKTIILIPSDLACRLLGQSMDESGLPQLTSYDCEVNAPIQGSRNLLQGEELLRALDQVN
Method in brief: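 HeLa cells stably carrying HRE(×5)-luciferase reporter, incubated 12 h with or without drug under hypoxic conditions. Supernatant removed, then luciferase assay. IC50 is concentration halving relative light units, read from semi-logarithmic dose–response plots; mean ± SD of triplicates.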

`O=C(COc1ccc(C23CC4CC(CC(C4)C2)C3)cc1)Nc1cc(C(=O)O)ccc1O` was tested, and the GI50 (HeLa) was 51.6 µM and the IC50 [1] was 3.1 µM.

In the case of `O=C(COc1ccc(-c2ccccc2)cc1)Nc1cc(B(O)O)ccc1O`, the GI50 (HeLa) is reported as 85.9 µM and the IC50 [1] is reported as > 100 µM.

With `O=C(COc1ccc(C2CCCCC2)cc1)Nc1cc(B(O)O)ccc1O` the GI50 (HeLa) was 29.2 µM and the IC50 [1] was 84.8 µM.

In the case of `Cc1ccc(OCC(=O)Nc2cc(B(O)O)ccc2O)cc1`, the GI50 (HeLa) is reported as 25.7 µM and the IC50 [1] is reported as > 100 µM.

Compound `CC(C)(C)c1ccc(OCC(=O)Nc2cc(B(O)O)ccc2O)cc1` has a GI50 (HeLa) of 21.3 µM and an IC50 [1] of 40.3 µM.

In the case of `CCc1ccc(OCC(=O)Nc2cc(B(O)O)ccc2O)cc1`, the GI50 (HeLa) is reported as 14.9 µM and the IC50 [1] is reported as > 100 µM.

`CC1(C)OB(c2ccc(O)c(NC(=O)COc3ccc(-c4ccccc4)cc3)c2)OC1(C)C` was tested, and the GI50 (HeLa) was 5.8 µM and the IC50 [1] was > 100 µM.

`CC1(C)OB(c2ccc(O)c(NC(=O)COc3ccc(C4CCCCC4)cc3)c2)OC1(C)C` showed a GI50 (HeLa) of 13.4 µM and an IC50 [1] of 70.4 µM.

For `O=C(COc1ccc(C23CC4CC(CC(C4)C2)C3)cc1)Nc1cc(B(O)O)ccc1O`, the GI50 (HeLa) was 15.2 µM and the IC50 [1] was 4.6 µM.

`CC1(C)OB(c2ccc(O)c(NC(=O)COc3ccc(C45CC6CC(CC(C6)C4)C5)cc3)c2)OC1(C)C` gave a GI50 (HeLa) of 16 µM and an IC50 [1] of 3.1 µM.

With `Cc1ccc(OCC(=O)Nc2cc(B3OC(C)(C)C(C)(C)O3)ccc2O)cc1` the GI50 (HeLa) was 17.7 µM and the IC50 [1] was 90.6 µM.

`CCc1ccc(OCC(=O)Nc2cc(B3OC(C)(C)C(C)(C)O3)ccc2O)cc1` gave a GI50 (HeLa) of 8.6 µM and an IC50 [1] of 91.8 µM.

`CC(C)(C)c1ccc(OCC(=O)Nc2cc(B3OC(C)(C)C(C)(C)O3)ccc2O)cc1` gave a GI50 (HeLa) of 12.1 µM and an IC50 [1] of 35.3 µM.
